Screens as filed in PubChem BioAssay.
aDG glyco act: increases alpha dystroglycan glycosylation; Pro5-aDG cells, alpha-DG glycosylation AlphaScreen (IIH6); 0% Pro5, 100% B10-LARGE cell signal; activation, % at 10 µM; actives 0.22% (n = 360,000); AID 624168;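 active means activation of at least 8% versus controls, or a plate z-score of at least 8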;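 further: Pro5 are CHO cells carrying HIG-tagged alpha-DG that lacks glycosylation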
N-glyco inh: N-linked glycosylation inhibition; actives 0.23% (n = 360,000); reporter increase, % at 12.5 µM; D54 ERlucT glycosylation luciferase reporter, 24 h; percent of 100 nM tunicamycin response;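 active means mean luciferase reporter signal, scaled so untreated is 0 and the glycosylation-blocking control 100, at or above a set limit in every replicate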;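 further: luciferase carries N-glycosylation sites so blocking glycosylation raises the light; 0% = median of neutral control wells and 100% = median of 100 nM tunicamycin wells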
UCH37 DUB inh: inhibitors of human deubiquitinating enzyme UCH37 | Q9Y5K5 | purified proteasome/UCH37, Ub-AMC cleavage fluorescence | inhibition, % (no concentration beside the values) | actives 0.33% (n = 330,000);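 active means mean inhibition over replicate wells above about 20%, limit read from the data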;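 further: 0% = compound-free wells with enzyme and 100% = wells lacking proteasome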
Target sequence (Q9Y5K5 whole entry, looked up): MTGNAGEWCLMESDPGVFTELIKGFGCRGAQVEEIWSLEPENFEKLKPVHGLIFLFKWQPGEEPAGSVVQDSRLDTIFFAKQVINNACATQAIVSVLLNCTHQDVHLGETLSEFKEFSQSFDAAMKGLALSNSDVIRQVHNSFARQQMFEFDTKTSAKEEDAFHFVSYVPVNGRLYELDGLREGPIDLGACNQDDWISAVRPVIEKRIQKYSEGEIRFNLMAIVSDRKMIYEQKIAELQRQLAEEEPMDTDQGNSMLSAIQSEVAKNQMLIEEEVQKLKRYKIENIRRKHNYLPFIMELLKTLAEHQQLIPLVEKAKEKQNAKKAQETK
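Material: human UCH37 enzyme supplied as purified proteasome complex / Amount: 0.15 nM proteasome as dispensed / Buffer or medium: pH 7.4 Tris-HCl (50 mM) with ovalbumin, ATP-MgCl2, DTT / Times: preincubation 30 min, reaction 25 min, room temperature / Technique: AMC fluorescence from Ub-AMC cleavage, excitation 355 nm, emission 460 nm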
MsrA inhibitor: inhibits bovine methionine sulfoxide reductase A. purified bovine MsrA, absorbance read-out. inhibition, % at 15.5 µM. actives 0.75% (n = 360,000). AID 651718; in the data active means inhibition above about 4.5%;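 further: 0% = vehicle wells with enzyme and 100% = reference inhibitor wells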
Vif imaging: inhibitors of HIV Vif; actives 0.35% (n = 340,000); inhibition, % at 7.49 µM; HEK293T cells, Vif self-association by quenched fluorescence, imaging, 24 h; in the data active means inhibition above about 50%, passing the limit was not always enough
MsrA act: activators of bovine methionine sulfoxide reductase A | actives 0.3% (n = 360,000) | purified bovine MsrA, absorbance read-out | activation, % at 10.6 µM; in the data active means activation above about 7.5%;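 further: 0% = vehicle and 100% = reference activator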
Numbers without * were called inactive. Rows were chosen to be rich in hits. Some 1.9% of all compounds tested hit in one or more screens of this group.

For CC(=O)Nc1ccc(C=NNC(=O)c2cc3ccccc3nc2C)cc1 the results were UCH37 DUB inh 4.
COC(=O)c1[nH]c2ccccc2c1NC(=O)Oc1ccccc1 was read as aDG glyco act 0, N-glyco inh 1, UCH37 DUB inh -20, MsrA inhibitor 0, Vif imaging -5 and MsrA act -4.
Screening COc1ccccc1C=CC(=O)C=Cc1ccccc1OC returned aDG glyco act 1, N-glyco inh 18, MsrA inhibitor 1, Vif imaging 39 and MsrA act -10.
For COc1ccc(C(=O)NCc2c(C)oc(C)c2C(=O)O)cc1 the results were aDG glyco act 0, N-glyco inh 3, UCH37 DUB inh 0, MsrA inhibitor 1, Vif imaging 2 and MsrA act -7.
`O=C(O)c1ccc(NN=C2CCCc3ccccc32)cc1` gave UCH37 DUB inh 22*.
`COc1cc2[nH]c(=O)n3nc(-c4ccccc4)nc3c2cc1OC` gave aDG glyco act 0, N-glyco inh 8, UCH37 DUB inh -53, Vif imaging -2 and MsrA act 1.
COc1ccccc1/C=C/C(=O)/C=C/c1ccccc1O was read as aDG glyco act 0, N-glyco inh 39*, UCH37 DUB inh 7, MsrA inhibitor 1, Vif imaging -4 and MsrA act -2.
`CC(=O)Nc1ccc(NC(=O)CCC(=O)OCC(=O)c2cccc([N+](=O)[O-])c2)cc1` gave aDG glyco act 0, N-glyco inh 3, UCH37 DUB inh 2, MsrA inhibitor -1, Vif imaging -1 and MsrA act -3.
CCOC(=O)c1ccc(Nc2c(CC)c(C)nc3ncnn23)cc1 was read as aDG glyco act 0, N-glyco inh 0, UCH37 DUB inh 5, MsrA inhibitor 3, Vif imaging -7 and MsrA act -5.
Screening COc1ccc(/C=C2/S/C(=N/N=C3CC4CCC3(C)C4(C)C)NC2=O)cc1 (stereo unspecified) returned UCH37 DUB inh 0.
`CC(=NNc1cc(C)nc(-c2ccccc2O)n1)c1ccccc1` gave UCH37 DUB inh 2.
Screening O=C(O)CC(C(=O)O)N1C(=O)/C(=C/C=C/c2ccco2)SC1=S (stereo unspecified) returned aDG glyco act 0, N-glyco inh 2, UCH37 DUB inh 21*, MsrA inhibitor 0, Vif imaging 8 and MsrA act -7.
Screening COc1ccccc1C=NNC(=O)c1sc(C)nc1C returned UCH37 DUB inh 5.
COc1cc(CCC(=O)OCn2nnc3ccccc3c2=O)cc(OC)c1OC was read as aDG glyco act 0, N-glyco inh 0, UCH37 DUB inh 0, MsrA inhibitor 1, Vif imaging 59* and MsrA act -4.
`CC1(C(=O)NS(=O)(=O)c2cccc(OC(F)F)c2)CCN1C(=O)c1ccco1` (stereo unspecified) gave aDG glyco act 0, N-glyco inh 1, MsrA inhibitor -2, Vif imaging 59* and MsrA act -2.
C=CCNC1=C(Cl)C(=O)c2ccccc2C1=O was read as aDG glyco act 9.7*, N-glyco inh -1, UCH37 DUB inh 15, MsrA inhibitor 0, Vif imaging -4 and MsrA act 1.
For Cc1cc(S(=O)(=O)N2CCOCC2)ccc1OCC(=O)N1CCCC1 the results were aDG glyco act 0, N-glyco inh 3, UCH37 DUB inh 1, MsrA inhibitor 3, Vif imaging 65* and MsrA act 1.
`COc1ccc(C(C#N)N2N=C(C)CC2c2ccccc2)cc1OC` (stereo unspecified) gave aDG glyco act 0, N-glyco inh 2, MsrA inhibitor 0, Vif imaging 54* and MsrA act 0.
`CCC(Sc1nc(N)cc(=O)[nH]1)C(=O)NC(C(=O)OC)c1ccccc1` (stereo unspecified) gave UCH37 DUB inh 32* and MsrA inhibitor -1.
Screening COc1cc2c(cc1OC)/C(=C/C(=O)c1cccc([N+](=O)[O-])c1)NCC2 returned aDG glyco act 0, N-glyco inh -1, UCH37 DUB inh 7, MsrA inhibitor 2, Vif imaging -2 and MsrA act -3.
For COc1cc2c(cc1OC)/C(=C/C(=O)c1ccc(OC)c([N+](=O)[O-])c1)NCC2 the results were aDG glyco act 0, N-glyco inh -2, UCH37 DUB inh 4, MsrA inhibitor 0, Vif imaging 53* and MsrA act 0.
Screening CC(C)NC1=C(Cl)C(=O)c2ccccc2C1=O returned aDG glyco act 6.3*, N-glyco inh -6, UCH37 DUB inh 10, MsrA inhibitor -1, Vif imaging 63* and MsrA act 2.
`Cc1ccc(S(=O)(=O)c2c(N)n(-c3ccccc3)c3nc4ccccc4nc23)cc1` gave aDG glyco act 0, N-glyco inh 0, MsrA inhibitor 2, Vif imaging 0 and MsrA act -3.
For COc1ccc(C=NOCC(=O)NCC(C)C)c(OC)c1 the results were UCH37 DUB inh 1.
Screening COc1cc(C=NNC(=O)CC2(C)OCCO2)cc(Br)c1O returned UCH37 DUB inh -77.
O=C(/C=C/c1cccs1)NC(=S)NNC(=O)c1ccccc1O was read as aDG glyco act 1, N-glyco inh -6, UCH37 DUB inh 5, MsrA inhibitor 6.9*, Vif imaging -14 and MsrA act -7.
Screening O=C(NC(=S)NNC(=O)c1ccccc1O)c1ccco1 returned aDG glyco act 0, N-glyco inh 1, UCH37 DUB inh 10, MsrA inhibitor 2, Vif imaging 0 and MsrA act -1.
`COc1ccc(-[n+]2c(C)cc(/C=C3\Sc4ccccc4N3C)cc2C)cc1` gave aDG glyco act 1, N-glyco inh 7, UCH37 DUB inh 24*, MsrA inhibitor -2, Vif imaging -2 and MsrA act 0.
`COc1cc(/C=N/NC(=O)CCC(=O)NC2CCCCC2)ccc1C` gave aDG glyco act 0, N-glyco inh 0, MsrA inhibitor 0, Vif imaging 51* and MsrA act -3.
O=C(O)c1ccc(CN2C(=O)c3cccc4c([N+](=O)[O-])ccc(c34)C2=O)cc1 was read as aDG glyco act 0, N-glyco inh 31*, UCH37 DUB inh -49, Vif imaging 26 and MsrA act -1.
For O=C(c1cccs1)N1CCc2c([nH]c3ccccc23)C1c1ccc(Cl)cc1 (stereo unspecified) the results were aDG glyco act 1, N-glyco inh -9, UCH37 DUB inh 2, MsrA inhibitor 2, Vif imaging -6 and MsrA act -3.
For O=C(COc1ccc(Br)cc1)Nc1ccccc1N1CCCC1 the results were aDG glyco act 0, N-glyco inh -5, UCH37 DUB inh 28*, MsrA inhibitor -1, Vif imaging 0 and MsrA act -4.
For O=C(O)COc1ccccc1C=NNC(=O)c1ccc2c(c1)OCCO2 the results were UCH37 DUB inh 6.
